# Measured values of several laboratories.
# Target: STE20-like serine/threonine-protein kinase (SLK, Homo sapiens, UniProt Q9H2G2)
Compound,read-out,action,technique,tested at,quantity,value
Cn1cncc1[C@@](O)(COc1ccc(C#N)cc1-c1ccc(OC(F)(F)F)cc1)c1ccc(C#N)cc1,cell-free assay,,competition with immobilised ligand,1 µM,remaining binding,100%
Cn1cc(-c2cc(F)cc(N3CCn4c(cc5c4CCCC5)C3=O)c2CO)cc(Nc2ccc(N3CCN(C4COC4)CC3)cn2)c1=O,enzyme activity,inhibitor,,0.1 µM,inhibition,4%
CC(C)(C)c1cc(C=C(C#N)C#N)cc(Br)c1O,enzyme activity,inhibitor,,0.5 µM,remaining activity,94.7%
COc1ncccc1-c1cnn2ccc(N3CCN(C(=O)OC(C)C)CC3)nc12,binding,,competition with immobilised ligand,1 µM,remaining binding,100%
Cc1nn(C)cc1-c1nc2c(N3CCN(Cc4ccc(Cl)cc4)CC3)c(Cl)cnc2[nH]1,binding,,competition with immobilised ligand,1 µM,remaining binding,100%
COc1cc(Nc2ncc(F)c(Nc3ccc4c(n3)NC(=O)C(C)(C)O4)n2)cc(OC)c1OC,binding,,,10 µM,inhibition,100%
N#CC1(c2ccccn2)CCN(Cc2cc(C(=O)O)c(=O)n3ccccc23)CC1,cell-free assay,,competition with immobilised ligand,1 µM,remaining binding,99%
O=c1[nH]c2ccccc2n1C1CCN(Cc2ccc(-c3[nH]c4cc5ncnc5cc4nc3-c3ccccc3)cc2)CC1,cell-free assay,,,0.5 µM,remaining signal,97.7%
Cn1cc(-c2cccc(N3CCc4c(sc5c4CC(C)(C)C5)C3=O)c2CO)cc(Nc2ccncn2)c1=O,enzyme activity,inhibitor,,1 µM,inhibition,4%
Nc1ncc(-c2nc(N3CCOCC3)nc(N3CCOCC3)n2)c(C(F)F)n1,binding,,competition with immobilised ligand,10 µM,remaining binding,24%
